Reference: ChEMBL document CHEMBL2412955, “Synthesis and antibacterial activities of N-substituted-glycinyl 1H-1,2,3-triazolyl oxazolidinones” (2013)
Converted amounts (≈) assume the structure as drawn.

Tests used:
Assay type in all cases: functional
[1] = tested on: Staphylococcus aureus; assay: Antibacterial activity against Staphylococcus aureus ATCC 25923 after 18 hrs by […] in presence of human plasma; details: ATCC 25923, Plasma
In short: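 To gauge plasma protein binding and/or plasma instability, MIC was determined in Mueller-Hinton broth containing 50% human plasma. Linezolid served as a reference agent. Ratio compares this MIC with the MIC obtained without plasma.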

[2] = tested on: Enterococcus; assay: Antibacterial activity against vancomycin-resistant Enterococcus after 18 hrs by NCCLS agar dilution method
In short: (§1)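 Clinical isolates were tested by agar dilution on Mueller-Hinton agar with drug dilutions from 0.12 to 64 µg/ml. Test compounds were dissolved in 80% DMSO in water. Final inoculum was 10^7 CFU/ml, incubated at 35 °C for 18 h. MIC was the lowest concentration inhibiting visible growth.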

[3] = tested on: Streptococcus pneumoniae; assay: Antibacterial activity against penicillin-resistant Streptococcus pneumoniae after 18 hrs by NCCLS agar dilution method
In short: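 Agar dilution was run on Mueller-Hinton agar supplemented with 5% sheep blood, with drug dilutions from 0.12 to 64 µg/ml. Test compounds were dissolved in 80% DMSO in water. Final inoculum was 10^7 CFU/ml, incubated at 35 °C for 18 h. MIC was the lowest concentration preventing visible growth.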

[4] = tested on: Staphylococcus; assay: Antibacterial activity against methicillin-resistant coagulase-negative Staphylococcus after 18 hrs by NCCLS agar dilution method; in short: as §1
[5] = tested on: Haemophilus influenzae; assay: Antibacterial activity against Haemophilus influenzae ATCC 49247 after 18 hrs by NCCLS agar dilution method; details: ATCC 49247, 18 h
In short: (§2)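 NCCLS agar dilution on Mueller-Hinton agar with 5% sheep blood added to support growth. Drug dilutions 0.12–64 µg/ml. Test agents in 80% DMSO in water, linezolid in 40% water in ethanol. Final inoculum 10^7 CFU/ml, 18 h at 35 °C. MIC read as the lowest concentration with no visible growth.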

[6] = tested on: Moraxella catarrhalis; assay: Antibacterial activity against Moraxella catarrhalis ATCC 8176 after 18 hrs by NCCLS agar dilution method; details: ATCC 8176, 18 h; in short: as §2
[7] = tested on: Staphylococcus; assay: Antibacterial activity against methicillin-susceptible coagulase-negative Staphylococcus after 18 hrs by NCCLS agar dilution method; in short: as §1
[8] = tested on: Staphylococcus aureus; assay: Antibacterial activity against methicillin-resistant Staphylococcus aureus after 18 hrs by NCCLS agar dilution method; in short: as §1
[9] = tested on: Staphylococcus aureus; assay: Antibacterial activity against Staphylococcus aureus ATCC 25923 after 18 hrs by NCCLS agar dilution method; details: ATCC 25923, 18 h
In short: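 Plain Mueller-Hinton agar, agar dilution per NCCLS, concentrations 0.12–64 µg/ml. Test agents in 80% DMSO in water, linezolid in 40% water in ethanol, vancomycin in water. Final inoculum 10^7 CFU/ml, 35 °C for 18 h. MIC = lowest concentration inhibiting visible growth.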

[10] = tested on: Escherichia coli; assay: Antibacterial activity against Escherichia coli ATCC 25922 after 18 hrs by NCCLS agar dilution method; details: ATCC 25922, 18 h
In short: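 Agar dilution per NCCLS on Mueller-Hinton agar, drug dilutions 0.12–64 µg/ml. Linezolid dissolved in 40% water in ethanol, vancomycin in water, test agents in 80% DMSO in water. Inoculum 10^7 CFU/ml (final), incubated 35 °C for 18 h. MIC is the lowest concentration preventing visible growth.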

[11] = tested on: Staphylococcus aureus; assay: Antibacterial activity against methicillin-susceptible Staphylococcus aureus after 18 hrs by NCCLS agar dilution method; in short: as §1
[12] = tested on: Enterococcus; assay: Antibacterial activity against vancomycin-susceptible Enterococcus after 18 hrs by NCCLS agar dilution method; in short: as §1
[13] = tested on: Moraxella catarrhalis; assay: Antibacterial activity against Moraxella catarrhalis clinical isolate 125 after 18 hrs by NCCLS agar dilution method; details: clinical isolate 125, 18 h; in short: as §2
[14] = tested on: Moraxella catarrhalis; assay: Antibacterial activity against Moraxella catarrhalis clinical isolate 1 after 18 hrs by NCCLS agar dilution method; details: clinical isolate 1, 18 h; in short: as §2
[15] = tested on: Moraxella catarrhalis; assay: Antibacterial activity against Moraxella catarrhalis clinical isolate 138 after 18 hrs by NCCLS agar dilution method; details: clinical isolate 138, 18 h; in short: as §2
[16] = tested on: Moraxella catarrhalis; assay: Antibacterial activity against Moraxella catarrhalis clinical isolate 255 after 18 hrs by NCCLS agar dilution method; details: clinical isolate 255, 18 h; in short: as §2
[17] = tested on: Moraxella catarrhalis; assay: Antibacterial activity against Moraxella catarrhalis clinical isolate 2824 after 18 hrs by NCCLS agar dilution method; details: clinical isolate 2824, 18 h; in short: as §2
[18] = tested on: Moraxella catarrhalis; assay: Antibacterial activity against Moraxella catarrhalis clinical isolate 36 after 18 hrs by NCCLS agar dilution method; details: clinical isolate 36, 18 h; in short: as §2
[19] = tested on: Moraxella catarrhalis; assay: Antibacterial activity against Moraxella catarrhalis clinical isolate 3447 after 18 hrs by NCCLS agar dilution method; details: clinical isolate 3447, 18 h; in short: as §2
[20] = tested on: Moraxella catarrhalis; assay: Antibacterial activity against Moraxella catarrhalis clinical isolate 112 after 18 hrs by NCCLS agar dilution method; details: clinical isolate 112, 18 h; in short: as §2

## Cc1cn(C[C@H]2CN(c3ccc(N4CCN(C(=O)CNS(=O)(=O)c5cccs5)CC4)c(F)c3)C(=O)O2)nn1
[1]
  MIC: 32 µg/mL
[2]
  MIC: 8 µg/mL (≈ 14.2 µM)
[3]
  MIC: 2 µg/mL (≈ 3.55 µM)
[4]
  MIC: 8 µg/mL (≈ 14.2 µM)
[5]
  MIC: 64 µg/mL (≈ 114 µM)
[6]
  MIC: 32 µg/mL (≈ 56.8 µM)
[7]
  MIC: 8 µg/mL (≈ 14.2 µM)
[8]
  MIC: 8 µg/mL (≈ 14.2 µM)
[9]
  MIC: 16 µg/mL (≈ 28.4 µM)
[10]
  MIC: > 64 µg/mL
[11]
  MIC: 8 µg/mL (≈ 14.2 µM)
[12]
  MIC: 8 µg/mL (≈ 14.2 µM)

## Cc1cn(C[C@H]2CN(c3ccc(N4CCN(C(=O)CNC(=O)c5ccco5)CC4)c(F)c3)C(=O)O2)nn1
[13]
  MIC: > 8 µg/mL
[1]
  MIC: 4 µg/mL
[2]
  MIC: 2 µg/mL (≈ 3.91 µM)
[3]
  MIC: 0.5 µg/mL (≈ 0.977 µM)
[4]
  MIC: 2 µg/mL (≈ 3.91 µM)
[14]
  MIC: > 8 µg/mL
[5]
  MIC: 4 µg/mL (≈ 7.82 µM)
[15]
  MIC: > 8 µg/mL
[6]
  MIC: 8 µg/mL (≈ 15.6 µM)
[7]
  MIC: 2 µg/mL (≈ 3.91 µM)
[16]
  MIC: > 8 µg/mL
[8]
  MIC: 2 µg/mL (≈ 3.91 µM)
[9]
  MIC: 2 µg/mL (≈ 3.91 µM)
[10]
  MIC: > 64 µg/mL
[11]
  MIC: 2 µg/mL (≈ 3.91 µM)
[17]
  MIC: > 8 µg/mL
[18]
  MIC: > 8 µg/mL
[19]
  MIC: > 8 µg/mL
[12]
  MIC: 2 µg/mL (≈ 3.91 µM)
[20]
  MIC: > 8 µg/mL

## O=C(NCC(=O)N1CCN(c2ccc(N3C[C@H](Cn4ccnn4)OC3=O)cc2F)CC1)c1cccnc1
[13]
  MIC: 8 µg/mL (≈ 15.7 µM)
[1]
  MIC: 8 µg/mL
[2]
  MIC: 2 µg/mL (≈ 3.93 µM)
[3]
  MIC: 0.25 µg/mL (≈ 0.492 µM)
[4]
  MIC: 1 µg/mL (≈ 1.97 µM)
[14]
  MIC: 8 µg/mL (≈ 15.7 µM)
[5]
  MIC: 8 µg/mL (≈ 15.7 µM)
[15]
  MIC: 8 µg/mL (≈ 15.7 µM)
[6]
  MIC: 8 µg/mL (≈ 15.7 µM)
[7]
  MIC: 1 µg/mL (≈ 1.97 µM)
[16]
  MIC: 8 µg/mL (≈ 15.7 µM)
[8]
  MIC: 1 µg/mL (≈ 1.97 µM)
[9]
  MIC: 2 µg/mL (≈ 3.93 µM)
[10]
  MIC: > 64 µg/mL
[11]
  MIC: 1 µg/mL (≈ 1.97 µM)
[17]
  MIC: 8 µg/mL (≈ 15.7 µM)
[18]
  MIC: 8 µg/mL (≈ 15.7 µM)
[19]
  MIC: 8 µg/mL (≈ 15.7 µM)
[12]
  MIC: 2 µg/mL (≈ 3.93 µM)
[20]
  MIC: 8 µg/mL (≈ 15.7 µM)

## O=C(CNS(=O)(=O)c1cccs1)N1CCN(c2ccc(N3C[C@H](Cn4ccnn4)OC3=O)cc2F)CC1
[1]
  MIC: 32 µg/mL
[2]
  MIC: 2 µg/mL (≈ 3.64 µM)
[3]
  MIC: 1 µg/mL (≈ 1.82 µM)
[4]
  MIC: 2 µg/mL (≈ 3.64 µM)
[5]
  MIC: ≥ 64 µg/mL
[6]
  MIC: 32 µg/mL (≈ 58.2 µM)
[7]
  MIC: 2 µg/mL (≈ 3.64 µM)
[8]
  MIC: 2 µg/mL (≈ 3.64 µM)
[9]
  MIC: 4 µg/mL (≈ 7.28 µM)
[10]
  MIC: > 64 µg/mL
[11]
  MIC: 2 µg/mL (≈ 3.64 µM)
[12]
  MIC: 2 µg/mL (≈ 3.64 µM)

## O=C(NCC(=O)N1CCN(c2ccc(N3C[C@H](Cn4ccnn4)OC3=O)cc2F)CC1)C1CCCO1 (some centres not stated)
[1]
  MIC: 16 µg/mL
[2]
  MIC: 8 µg/mL (≈ 16 µM)
[3]
  MIC: 1 µg/mL (≈ 1.99 µM)
[4]
  MIC: 4 µg/mL (≈ 7.98 µM)
[5]
  MIC: 32 µg/mL (≈ 63.8 µM)
[6]
  MIC: 16 µg/mL (≈ 31.9 µM)
[7]
  MIC: 4 µg/mL (≈ 7.98 µM)
[8]
  MIC: 4 µg/mL (≈ 7.98 µM)
[9]
  MIC: 8 µg/mL (≈ 16 µM)
[10]
  MIC: > 64 µg/mL
[11]
  MIC: 4 µg/mL (≈ 7.98 µM)
[12]
  MIC: 4 µg/mL (≈ 7.98 µM)

## Cc1cn(C[C@H]2CN(c3ccc(N4CCN(C(=O)CNC(=O)C5CCCO5)CC4)c(F)c3)C(=O)O2)nn1 (some centres not stated)
[1]
  MIC: 32 µg/mL
[2]
  MIC: 16 µg/mL (≈ 31 µM)
[3]
  MIC: 0.5 µg/mL (≈ 0.97 µM)
[4]
  MIC: 16 µg/mL (≈ 31 µM)
[5]
  MIC: 32 µg/mL (≈ 62.1 µM)
[6]
  MIC: 32 µg/mL (≈ 62.1 µM)
[7]
  MIC: 16 µg/mL (≈ 31 µM)
[8]
  MIC: 16 µg/mL (≈ 31 µM)
[9]
  MIC: 32 µg/mL (≈ 62.1 µM)
[10]
  MIC: > 64 µg/mL
[11]
  MIC: 16 µg/mL (≈ 31 µM)
[12]
  MIC: 16 µg/mL (≈ 31 µM)

## O=C(NCC(=O)N1CCN(c2ccc(N3C[C@H](Cn4ccnn4)OC3=O)cc2F)CC1)c1ccccc1
[1]
  MIC: > 64 µg/mL
[2]
  MIC: 0.5 µg/mL (≈ 0.985 µM)
[3]
  MIC: 1 µg/mL (≈ 1.97 µM)
[4]
  MIC: 0.5 µg/mL (≈ 0.985 µM)
[5]
  MIC: 32 µg/mL (≈ 63.1 µM)
[6]
  MIC: 32 µg/mL (≈ 63.1 µM)
[7]
  MIC: 0.5 µg/mL (≈ 0.985 µM)
[8]
  MIC: 0.5 µg/mL (≈ 0.985 µM)
[9]
  MIC: 1 µg/mL (≈ 1.97 µM)
[10]
  MIC: > 64 µg/mL
[11]
  MIC: 0.5 µg/mL (≈ 0.985 µM)
[12]
  MIC: 1 µg/mL (≈ 1.97 µM)

## CC(=O)NC[C@H]1CN(c2ccc(N3CCOCC3)c(F)c2)C(=O)O1 [LINEZOLID]
[13]
  MIC: 8 µg/mL (≈ 23.7 µM)
[2]
  MIC: 0.5 µg/mL (≈ 1.48 µM)
[4]
  MIC: 0.5 µg/mL (≈ 1.48 µM)
[14]
  MIC: 8 µg/mL (≈ 23.7 µM)
[5]
  MIC: 8 µg/mL (≈ 23.7 µM)
[15]
  MIC: 8 µg/mL (≈ 23.7 µM)
[6]
  MIC: 8 µg/mL (≈ 23.7 µM)
[7]
  MIC: 0.5 µg/mL (≈ 1.48 µM)
[16]
  MIC: 8 µg/mL (≈ 23.7 µM)
[8]
  MIC: 0.5 µg/mL (≈ 1.48 µM)
[10]
  MIC: > 64 µg/mL
[11]
  MIC: 0.5 µg/mL (≈ 1.48 µM)
[17]
  MIC: 8 µg/mL (≈ 23.7 µM)
[18]
  MIC: 8 µg/mL (≈ 23.7 µM)
[19]
  MIC: 8 µg/mL (≈ 23.7 µM)
[12]
  MIC: 0.5 µg/mL (≈ 1.48 µM)
[20]
  MIC: 8 µg/mL (≈ 23.7 µM)
